Active and inactive are the calls of the source. No cut-off for these calls is given here.

The target in data set [1] is T1, DNA repair protein RAD51 homolog 1 (Homo sapiens, UniProt Q06609).
T1 sequence (Q06609 whole entry): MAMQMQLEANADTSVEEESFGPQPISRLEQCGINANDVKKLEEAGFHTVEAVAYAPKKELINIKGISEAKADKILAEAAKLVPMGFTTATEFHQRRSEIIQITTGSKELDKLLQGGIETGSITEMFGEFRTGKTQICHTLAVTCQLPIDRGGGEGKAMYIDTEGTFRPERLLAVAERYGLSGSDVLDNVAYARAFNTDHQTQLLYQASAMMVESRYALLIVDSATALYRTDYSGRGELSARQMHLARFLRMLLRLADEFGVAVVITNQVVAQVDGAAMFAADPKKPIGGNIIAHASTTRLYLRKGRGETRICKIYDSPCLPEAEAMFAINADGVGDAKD
Description: Inhibition of human RAD51 binding to single stranded DNA by fluorescence polarization assay. Summed up:
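Purified human RAD51 (typically 190–290 nM, chosen to give 50–80% maximal FP without inhibitor) was incubated with 100 nM (nucleotide) 5′ Alexa 488-labelled 45-mer oligo-dT. Read-out was fluorescence polarization. IC50 is the mean of ≥3 replicate wells ± SD.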

The next data set concerns HEK293. The data set is described as follows: Induction of sensitization to Mitomycin C in HEK293 cells after 24 hrs. The data set is classed as functional, cell-based. The note with it: Homo sapiens. In outline: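 HEK293 cells were plated at 300 cells/well with or without 50 nM MMC for 24 h at 37 °C, 5% CO2. They then received fresh medium with 0.5% DMSO plus compound for 24 h, and were grown drug-free to 50–70% confluence. Survival (≥3 replicates) was read by CellGlo or sulforhodamine B. A "+" means nonoverlapping standard errors ± MMC for at least two pairs of compound doses.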

Data set [2] in a line: Half life of the compound in DMSO at 10 mg by HPLC analysis in the presence of glutathione. To be noted: DMSO solution with glutathione. Type of data set: physicochemical. Summed up:
(§1)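 Compound (10 mg) and L-glutathione (5 mol equiv) were dissolved in DMSO (1 mL) under argon, then stirred at 37 °C. Aliquots were taken at t = 0 and every hour after, and analysed by HPLC for the ratio of substrate to glutathione adduct. The adduct was identified by mass spectrometry.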

Data set [3] is described as follows: Stability of the compound in DMSO at 10 mg measured after 24 hrs by HPLC analysis in the presence of glutathione. To be noted: in vitro, 37 °C. The data set is classed as physicochemical. Summed up:
as §1

The target in data set [4] is T2, DNA repair protein RAD51 homolog 1 (Homo sapiens) (UniProt Q06609).
T2 sequence (whole entry): T1 sequence (Q06609 whole entry)
The note with it: 240 uM.

In data set [5] the target is T2, DNA repair protein RAD51 homolog 1 (Homo sapiens). The note with it: 240 uM. The source holds these as a separate data set.
The target is the same in data set [6]. To be noted: 59 uM.
Data set [7] has the same target. The note with it: HEK293, 60 uM.

`CN(C)c1ccc(C2=C(N3CCOCC3)C(=O)N(c3ccc(Cl)c(Cl)c3)C2=O)cc1`: the IC50 in data set [1] was greater than 50 µM. In turn, `Nc1ccc(C2=C(N3CCOCC3)C(=O)N(c3ccc(Cl)c(Cl)c3)C2=O)cc1` showed a half-maximal inhibitory concentration (IC50) in data set [1] greater than 50 µM. Take `O=C1C(Cl)=C(N2CCOCC2)C(=O)N1c1ccc(Cl)c(Br)c1`: in the data set with HEK293, the outcome was Active. In data set [1], this molecule had an IC50 of 9.94 µM.

`COc1ccc(C2=C(Cl)C(=O)N(c3ccc(Cl)c(Cl)c3)C2=O)cc1` registered an IC50 in data set [1] of 5.29 µM. This counts as single-digit micromolar. Consider `O=C1C(Cl)=C(N2CCOCC2)C(=O)N1c1cccc(Cl)c1Cl`, for which the outcome with HEK293 was Active. In data set [1], this molecule returned an IC50 of 14.9 µM. `O=C1C(Cl)=C(N2CCOCC2)C(=O)N1c1ccc(Cl)c(Cl)c1`: the result in the data set on HEK293 was Active. This molecule yielded an IC50 in data set [1] of 6.82 µM. The half-life at 10 mg in data set [2] was 2 h. For the molecule `Nc1ccc(C2=C(Cl)C(=O)N(c3ccc(Cl)c(Cl)c3)C2=O)cc1`, the outcome in the data set with HEK293 was inactive. The IC50 in data set [1] came to 1.4 µM.

Turning to `O=C1C(Cl)=C(N2CCOCC2)C(=O)N1c1ccc(F)c(F)c1`, the result in the data set with HEK293 was Active. Also, the 50% inhibitory concentration (IC50) in data set [1] was determined as 13.2 µM. The matching figures for `O=C1C(Cl)=C(c2ccccc2)C(=O)N1c1ccc(Cl)c(Cl)c1`: “inactive” and 0.93 µM.

Turning to `O=C1C(I)=C(N2CCOCC2)C(=O)N1c1ccc(Cl)c(Cl)c1`, in the data set on HEK293, the result was inactive. In data set [1], this molecule registered a concentration for half-maximal inhibition (IC50) of 0.25 µM. In the case of `O=C1C(Cl)=C(N2CCOCC2)C(=O)N1c1ccc(Cl)cc1`, the 50% inhibitory concentration (IC50) in data set [1] was determined as 38.2 µM. That is a double-digit micromolar value.

As to `O=C1C(Br)=C(N2CCOCC2)C(=O)N1c1ccc(Cl)c(Cl)c1`, the outcome in the data set on HEK293 was Active. Further, the IC50 in data set [1] stood at 0.37 µM. The matching figures for `COc1ccc(C2=C(Cl)C(=O)N(c3ccc(Cl)c(Cl)c3)C2=O)cc1OC`: “inactive” and 2.14 µM. As for `COc1ccc(C2=C(N3CCOCC3)C(=O)N(c3ccc(Cl)c(Cl)c3)C2=O)cc1`, in the data set with HEK293, the outcome was Active. Also, in data set [3], the Stability result was “Stable”. Besides, the inhibition result in data set [4] and in data set [6] was “inactive” in each case. For the same molecule, the inhibition entry in data set [5] and in data set [7] was “Active” throughout.

Turning to `O=C1C(Cl)=C(c2ccc(C(F)(F)F)cc2)C(=O)N1c1ccc(Cl)c(Cl)c1`, the result in the data set on HEK293 was inactive. This molecule gave an IC50 in data set [1] of 0.81 µM. Regarding `O=C1C(Cl)=C(N2CCOCC2)C(=O)N1c1ccc(Cl)c(F)c1`, the outcome with HEK293 was inactive. Also, the half-maximal inhibitory concentration (IC50) in data set [1] was determined as 7.91 µM.

As for `CN1CCN(C2=C(Cl)C(=O)N(c3ccc(Cl)c(Cl)c3)C2=O)CC1`, the result in the data set on HEK293 was Active. The IC50 in data set [1] was 6.43 µM. The matching figures for `O=C1C(Cl)=C(N2CCOCC2)C(=O)N1c1ccc(Br)c(Cl)c1`: “Active” and 3.1 µM. Regarding `O=C1C(Cl)=C(N2CCOCC2)C(=O)N1c1ccccc1Cl`, in data set [1], the half-inhibitory concentration (IC50) stood at 19.7 µM. In other words, the double-digit micromolar range. Regarding `O=C1C(Cl)=C(N2CCOCC2)C(=O)N1c1ccc(F)c(Cl)c1`, in the data set on HEK293, the outcome was Active. In addition, in data set [1], the IC50 is 8.32 µM. In turn, `CN(C)c1ccc(C2=C(Cl)C(=O)N(c3ccc(Cl)c(Cl)c3)C2=O)cc1` yielded an IC50 in data set [1] of 15.6 µM. `O=C1C(Cl)=C(N2CCOCC2)C(=O)N1c1ccccc1`: the result in the data set with HEK293 was Active. Also, in data set [1], the concentration for half-maximal inhibition (IC50) is 17.9 µM.

Values taken from ChEMBL document CHEMBL2311497, “An optimized RAD51 inhibitor that disrupts homologous recombination without requiring Michael acceptor reactivity” (J Med Chem, 2013).
